RORa inhibitor – inhibitors of orphan receptor RORA, primary screen, cell-based, luminescence. inhibition, % at 10 µM. Nuclear receptor ROR-alpha (Homo sapiens), P35398. hit rate 0.43% among 65,000. CHO-K1 Gal4-RORA LBD luciferase reporter;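 active means inhibition above the mean of all tested compounds plus 3 SD, cut at about 52% in these data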;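 further: 0% = RORA-transfected cells with DMSO and 100% = mock-transfected cells lacking RORA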
Target sequence (P35398 whole entry, looked up, the tested form may be a part): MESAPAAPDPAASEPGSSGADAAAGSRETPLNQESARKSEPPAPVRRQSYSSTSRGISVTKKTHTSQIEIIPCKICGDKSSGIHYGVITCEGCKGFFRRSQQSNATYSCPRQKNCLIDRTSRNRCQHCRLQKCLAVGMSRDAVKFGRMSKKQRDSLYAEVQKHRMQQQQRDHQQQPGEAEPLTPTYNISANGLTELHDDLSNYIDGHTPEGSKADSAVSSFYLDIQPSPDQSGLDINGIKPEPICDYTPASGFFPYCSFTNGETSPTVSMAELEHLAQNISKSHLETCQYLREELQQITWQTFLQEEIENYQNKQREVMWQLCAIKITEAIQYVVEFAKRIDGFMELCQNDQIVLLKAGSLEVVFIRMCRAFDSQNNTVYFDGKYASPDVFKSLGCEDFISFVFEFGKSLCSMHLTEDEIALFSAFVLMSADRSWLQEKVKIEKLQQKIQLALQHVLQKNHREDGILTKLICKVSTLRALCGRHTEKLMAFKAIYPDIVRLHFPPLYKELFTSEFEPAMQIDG
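System: transiently transfected CHO-K1 cells, Gal4-DBD/human RORA-LBD fusion plus 5xGal4-luciferase reporter. Doses: one dose of 10 µM final. Timing: 20 h compound treatment, 37 °C. Measured by: luminescence. Evaluation: % inhibition of basal luciferase versus +RORA/-RORA DMSO controls. Benchmarks: mock-transfected cells as 100%, +RORA DMSO cells as 0%. Replicates: single test per compound.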
* = called active by the depositor. The sample as a whole holds a higher share of hits than the screen did.

SMILES | RORa inhibitor
CCN(CC)CCCN=Cc1c(O)n(Cc2ccc(F)cc2)c(=O)[nH]c1=O | 4
Cc1nc2cc(C(F)(F)F)ccc2n1C1CCN(Cc2nnnn2Cc2ccc3c(c2)OCO3)CC1 | -2
COc1ccc(CC[n+]2cc(/N=C(\C)[O-])on2)cc1OC | 5
COc1cccc(OC)c1C1=NCC(=O)Nc2c1oc1ccc(Br)cc21 | 62*
O=C(COc1ccc(Cl)cc1)N1CCN(Cc2ccccc2)CC1 | 6
CCCc1nc2ccccc2c(=O)n1-c1cccc(OC)c1 | 4
CCn1nc(-c2ccccc2)nc2c(=O)n(C)c(=O)nc1-2 | 93*
COc1cccc(N2CCN(Cc3cccc(Cl)c3)CC2)c1 | 7
O=c1[nH]c2ccccc2n1CCCN1CCC(n2c(=O)[nH]c3cc(Cl)ccc32)CC1 | 14
CCn1nc(-c2cccs2)nc2c(=O)n(C)c(=O)nc1-2 | 91*
CCOc1ccccc1-n1c(O)c(C=Nc2c(C)n(C)n(-c3ccccc3)c2=O)c(=O)[nH]c1=O | 0
COc1ccc2c(c1)c(C(=O)CN1CCN(C)CC1)c(C)n2Cc1ccccc1 | -29
CN1CC=C2C(C#N)=C(N)C(C#N)(C#N)C(c3ccncc3)C2C1 (stereo unspecified) | -3
Cn1c2ccccc2c2c(C(=O)N3CCC4(CC3)OCCO4)cn(C3CCCCC3)c(=O)c21 | 0
CCCCCCOc1ccc(CN2CCN(CCO)CC2)cc1 | -40

Source: PubChem (The Scripps Research Institute Molecular Screening Center)
